Results from ChEMBL document CHEMBL3351240, “Antinociceptive properties of physalins from Physalis angulata” (J Nat Prod, 2014).
The source made the active and inactive calls.

Key:
Mus musculus [1] = experiment: Antinociceptive activity in Swiss Webster mouse assessed as inhibition of acetic acid-induced abdominal constrictions at 25 to 100 mg/kg, ip dosed 40 mins before acetic acid injection; type: functional, organism-based; details: Abdomen
Summary of the method: (§1)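 Male Swiss Webster mice dosed ip (5% DMSO in saline vehicle) 40 min before ip acetic acid 0.8% v/v, 10 mL/kg; writhes (abdominal contraction with hind-limb stretching) counted over 0−30 min; mean writhing score, n = 10 per group; ANOVA with Tukey.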

Mus musculus [2] = experiment: Antinociceptive activity in Swiss Webster mouse assessed as inhibition of formalin-induced late phase pain response at 25 to 100 mg/kg, ip dosed 40 mins before formalin injection; type: functional, organism-based
Summary of the method: (§2)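 Mice acclimated 30 min in chamber, dosed ip 40 min before sc injection of 20 μL 2.5% formalin into dorsal hind paw; licking time of injected paw scored 0−10 min (early phase) and 10−30 min (late phase); n = 7−10; ANOVA with Tukey.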

Mus musculus [3] = experiment: CNS toxicity in Swiss Webster mouse assessed as effect on motor performance at 100 mg/kg, ip after 40 mins by rotarod test; type: organism-based; parameters: dose 100 mg/kg, route intraperitoneal; details: in vivo
Summary of the method: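 Rota-rod test: 3 cm bar at 8 rpm; mice pre-selected 24 h earlier by remaining on bar for two consecutive 120 s periods; placed on rod 40 min after ip dosing; time on bar recorded up to 120 s; n = 6; one-way ANOVA with Tukey.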

Mus musculus [4] = experiment: CNS toxicity in Swiss Webster mouse assessed as effect on motor performance at 100 mg/kg, ip after 40 mins by open field test; type: organism-based; parameters: dose 100 mg/kg, route intraperitoneal; details: in vivo
Summary of the method: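 Open-field test 40 min after ip dosing: mice placed singly in 40 × 60 × 50 cm box with 12 floor squares; squares crossed with all four paws counted over 3 min; n = 6; one-way ANOVA with Tukey.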

Mus musculus [5] = experiment: Antiinflammatory activity in Swiss Webster mouse assessed as reduction in hyperalgesia at 100 mg/kg, ip dosed 40 mins before CFA injection and measured 2 to 6 hrs post CFA stimulus; type: functional, organism-based; parameters: dose 100 mg/kg
Summary of the method: (§3)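 Male Swiss Webster mice (22−28 g) given drug ip in 5% DMSO/saline (dexamethasone in 10% ethanol/saline) 40 min before 20 μL CFA (1 mg/mL heat-killed M. tuberculosis in paraffin oil/mannide monooleate) sc into right hind paw plantar region. Mechanical threshold by von Frey filaments, up−down method, at 2, 4 and 6 h; n = 6; two-way ANOVA with Bonferroni.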

Mus musculus [6] = experiment: Antiinflammatory activity in Swiss Webster mouse assessed as reduction in paw edema at 100 mg/kg, ip dosed 40 mins before CFA injection and measured 2 hrs post CFA stimulus; type: functional, organism-based; parameters: dose 100 mg/kg
Summary of the method: (§4)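 Male Swiss Webster mice, ip pretreatment in 5% DMSO/saline 40 min before intraplantar CFA (20 μL, 1 mg/mL heat-killed M. tuberculosis). Paw volume measured by plethysmometer before and 2, 4, 6 h after CFA; edema expressed as percent increase in paw volume; n = 6 mice/group; two-way ANOVA with Bonferroni.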

Mus musculus [7] = experiment: Antinociceptive activity in Swiss Webster mouse assessed as increase in reaction time at 100 mg/kg, ip measured after 3 hrs by tail flick test; type: functional, organism-based; parameters: dose 100 mg/kg
Summary of the method: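 Mice habituated to restraint cylinder 20 min/day for 5 days; distal 2 cm of tail immersed in 48 ± 0.5 °C water; tail withdrawal latency measured before and after ip dosing (5% DMSO/saline vehicle); 10 s cutoff; n = 6; two-way ANOVA with Bonferroni.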

Mus musculus [8] = experiment: Antiinflammatory activity in Swiss Webster mouse assessed as reduction in paw edema at 100 mg/kg, ip dosed 40 mins before CFA injection and measured 2 to 6 hrs post CFA stimulus; type: functional, organism-based; parameters: dose 100 mg/kg; summary of the method: as §4
Mus musculus [9] = experiment: Antinociceptive activity in Swiss Webster mouse assessed as increase in latency time at 100 mg/kg, ip measured after 0.5 hrs by hot plate test; type: functional, organism-based; parameters: dose 100 mg/kg
Summary of the method: (§5)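 Hot plate held at 55 ± 1 °C; male Swiss Webster mice; reaction time to hind paw licking or jumping recorded before and after ip dosing (vehicle 5% DMSO in saline); data as difference from baseline; 10 s cutoff; n = 6; two-way ANOVA with Bonferroni.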

Mus musculus [10] = experiment: Antinociceptive activity in Swiss Webster mouse assessed as inhibition of acetic acid-induced abdominal constrictions at 25 mg/kg, ip dosed 40 mins before acetic acid injection; type: functional, organism-based; parameters: dose 25 mg/kg; details: Abdomen; summary of the method: as §1
Mus musculus [11] = experiment: Antinociceptive activity in Swiss Webster mouse assessed as inhibition of formalin-induced late phase pain response at 50 to 100 mg/kg, ip dosed 40 mins before formalin injection; type: functional, organism-based; summary of the method: as §2
Mus musculus [12] = experiment: Antinociceptive activity in Swiss Webster mouse assessed as inhibition of formalin-induced early phase pain response at 50 to 100 mg/kg, ip dosed 40 mins before formalin injection; type: functional, organism-based; summary of the method: as §2
Mus musculus [13] = experiment: Antiinflammatory activity in Swiss Webster mouse assessed as reduction in hyperalgesia at 100 mg/kg, ip dosed 40 mins before CFA injection and measured 2 hrs post CFA stimulus; type: functional, organism-based; parameters: dose 100 mg/kg; summary of the method: as §3
Mus musculus [14] = experiment: Antiinflammatory activity in Swiss Webster mouse assessed as reduction in hyperalgesia at 100 mg/kg, ip dosed 40 mins before CFA injection and measured 4 to 6 hrs post CFA stimulus; type: functional, organism-based; parameters: dose 100 mg/kg; summary of the method: as §3
Mus musculus [15] = experiment: Antiinflammatory activity in Swiss Webster mouse assessed as reduction in paw edema at 50 to 100 mg/kg, ip dosed 40 mins before CFA injection and measured 2 to 4 hrs post CFA stimulus; type: functional, organism-based; summary of the method: as §4
Mus musculus [16] = experiment: Reduction in TNFalpha level in Swiss Webster mouse 100 mg/kg, ip dosed 40 mins before CFA injection and measured 3 hrs post CFA stimulus by ELISA method; type: functional, organism-based; parameters: dose 100 mg/kg; details: at 100 mg/kg
Summary of the method: (§6)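 Mice dosed ip 40 min before intraplantar CFA; paw skin removed under terminal halothane anesthesia; proteins extracted at 100 mg tissue/mL PBS with 0.4 M NaCl, 0.05% Tween 20 and protease inhibitors; centrifuged 3000g for 10 min; supernatant IL-1β or TNF-α measured by ELISA as pg/mL; n = 6.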

Mus musculus [17] = experiment: Reduction in IL1-beta level in Swiss Webster mouse 100 mg/kg, ip dosed 40 mins before CFA injection and measured 3 hrs post CFA stimulus by ELISA method; type: functional, organism-based; parameters: dose 100 mg/kg; details: at 100 mg/kg; summary of the method: as §6
Mus musculus [18] = experiment: Antinociceptive activity in Swiss Webster mouse assessed as increase in latency time at 100 mg/kg, ip measured after 0.5 to 2 hrs by hot plate test; type: functional, organism-based; parameters: dose 100 mg/kg; summary of the method: as §5
Mus musculus [19] = experiment: Antinociceptive activity in Swiss Webster mouse assessed as inhibition of formalin-induced late phase pain response at 50 mg/kg, ip dosed 40 mins before formalin injection; type: functional, organism-based; parameters: dose 50 mg/kg; summary of the method: as §2
Mus musculus [20] = experiment: Antinociceptive activity in Swiss Webster mouse assessed as inhibition of formalin-induced early phase pain response at 50 mg/kg, ip dosed 40 mins before formalin injection; type: functional, organism-based; parameters: dose 50 mg/kg; summary of the method: as §2

## C[C@]12C(=O)C=CCC1=CC[C@@H]1[C@@H]2CC[C@]2(O)C(=O)O[C@@]3(C)[C@H]4C[C@]5(C)[C@@H](CO[C@@]16O[C@@]32[C@H]5C6=O)C(=O)O4 [PHYSALIN B]
Mus musculus [1]
  inhibition: Dose-dependent effect
Mus musculus [2]
  inhibition: Active
Mus musculus [3]
  Activity: Non-toxic
Mus musculus [4]
  Activity: Non-toxic
Mus musculus [5]
  inhibition: inactive
Mus musculus [6]
  inhibition: Active
Mus musculus [7]
  Activity: Active

## C[C@@]12C[C@H]3OC(=O)[C@@H]1CO[C@@]14O[C@]5([C@H]2C1=O)[C@@](O)(CC[C@H]1[C@H]4C[C@@H](O)[C@@]2(O)CC=CC(=O)[C@]12C)C(=O)O[C@@]35C [PHYSALIN D]
Mus musculus [1]
  inhibition: Dose-dependent effect
Mus musculus [2]
  inhibition: Active
Mus musculus [3]
  Activity: Non-toxic
Mus musculus [4]
  Activity: Non-toxic
Mus musculus [5]
  inhibition: inactive
Mus musculus [8]
  inhibition: inactive
Mus musculus [9]
  Activity: Active

## C[C@@]12C[C@H]3OC(=O)[C@@H]1CO[C@]14O[C@]5([C@H]2C1=O)[C@@](O)(CC[C@H]1[C@H]4C[C@H]2O[C@]24CC=CC(=O)[C@]14C)C(=O)O[C@@]35C [PHYSALIN F]
Mus musculus [10]
  inhibition: Active
Mus musculus [11]
  inhibition: Active
Mus musculus [12]
  inhibition: Active
Mus musculus [3]
  Activity: Non-toxic
Mus musculus [4]
  Activity: Non-toxic
Mus musculus [13]
  inhibition: Active
Mus musculus [14]
  inhibition: inactive
Mus musculus [15]
  inhibition: Active
Mus musculus [16]
  inhibition: Active
Mus musculus [17]
  inhibition: inactive
Mus musculus [7]
  Activity: Active
Mus musculus [18]
  Activity: Active

## C[C@]12C(=O)C=CC=C1[C@@H](O)C[C@@H]1[C@@H]2CC[C@@]2(O)C(=O)O[C@@]3(C)[C@H]4C[C@]5(C)[C@@H](CO[C@@]16O[C@]23[C@H]5C6=O)C(=O)O4 [PHYSALIN G]
Mus musculus [1]
  inhibition: Dose-dependent effect
Mus musculus [19]
  inhibition: Active
Mus musculus [20]
  inhibition: Active
Mus musculus [3]
  Activity: Non-toxic
Mus musculus [4]
  Activity: Non-toxic
Mus musculus [5]
  inhibition: inactive
Mus musculus [8]
  inhibition: inactive
Mus musculus [7]
  Activity: Active
Mus musculus [18]
  Activity: Active
